The source made the active and inactive calls. The calls are words filed in the database; no cut-off is given here.
How the values were obtained:
[1] = target: CYP2D6 (Homo sapiens, UniProt P10635); test: Inhibition of human recombinant CYP2D6 using MFC as substrate at 10 uM incubated for 40 mins by fluorimetry relative to control; assay type: ADME; settings: recombinant CYP2D6, probe MFC
Method in brief: (§1)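 Recombinant CYP isoforms, each with its fluorogenic substrate: CYP1A2 and CYP2C19 with CEC, CYP2C9 and CYP2D6 with MFC, CYP3A4 with BFC. Read as percentage inhibition of control, standard contract assays.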

[2] = Cytotoxicity against human HepG2 cells assessed as reduction in nuclear size at 1 uM after 72 hrs by fluorescent image analysis relative to untreated control; assay type: cell-based; settings: read-out: INH
Method in brief: (§2)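 Contract in vitro cytotoxicity panel covering cell number, intracellular free calcium, nuclear size, membrane permeability and mitochondrial membrane potential. Compounds tested at 1.0, 30.0 and 100.0 µM; values are percentage change versus untreated control, and IC50 where derived.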

[3] = Cytotoxicity against human HepG2 cells assessed as reduction in nuclear size at 30 uM after 72 hrs by fluorescent image analysis relative to untreated control; assay type: cell-based; settings: read-out: INH; method in brief: as §2
[4] = system: HepG2; test: Cytotoxicity against human HepG2 cells assessed as increase in intracellular free calcium level at 100 uM after 72 hrs by fluorescent image analysis relative to untreated control; assay type: cell-based; settings: hepg2, 72 h; method in brief: as §2
[5] = target: T1, CYP1A2 (Homo sapiens, UniProt P05177); test: Inhibition of human recombinant CYP1A2 using CEC as substrate at 10 uM incubated for 30 mins by fluorimetry relative to control; assay type: ADME; settings: recombinant CYP1A2, probe CEC; method in brief: as §1
T1 sequence (P05177 whole entry): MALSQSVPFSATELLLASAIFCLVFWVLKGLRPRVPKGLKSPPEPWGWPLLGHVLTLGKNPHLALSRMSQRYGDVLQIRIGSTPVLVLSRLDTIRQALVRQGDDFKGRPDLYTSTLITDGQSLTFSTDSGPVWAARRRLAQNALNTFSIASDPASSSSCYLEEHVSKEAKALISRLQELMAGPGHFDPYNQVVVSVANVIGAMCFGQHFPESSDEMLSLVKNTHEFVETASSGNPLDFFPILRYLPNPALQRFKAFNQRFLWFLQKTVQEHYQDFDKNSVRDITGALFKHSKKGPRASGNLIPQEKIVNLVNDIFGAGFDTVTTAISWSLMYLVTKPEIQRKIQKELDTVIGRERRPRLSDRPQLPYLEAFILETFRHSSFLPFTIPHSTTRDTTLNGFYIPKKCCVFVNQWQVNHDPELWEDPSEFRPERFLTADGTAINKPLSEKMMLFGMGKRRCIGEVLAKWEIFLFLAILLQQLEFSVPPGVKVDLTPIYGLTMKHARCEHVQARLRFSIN

[6] = target: T2, hERG (KCNH2) (Homo sapiens, UniProt Q12809); test: in vitro; settings: CHO-K1 cells expressing human ERG
T2 sequence (Q12809 whole entry): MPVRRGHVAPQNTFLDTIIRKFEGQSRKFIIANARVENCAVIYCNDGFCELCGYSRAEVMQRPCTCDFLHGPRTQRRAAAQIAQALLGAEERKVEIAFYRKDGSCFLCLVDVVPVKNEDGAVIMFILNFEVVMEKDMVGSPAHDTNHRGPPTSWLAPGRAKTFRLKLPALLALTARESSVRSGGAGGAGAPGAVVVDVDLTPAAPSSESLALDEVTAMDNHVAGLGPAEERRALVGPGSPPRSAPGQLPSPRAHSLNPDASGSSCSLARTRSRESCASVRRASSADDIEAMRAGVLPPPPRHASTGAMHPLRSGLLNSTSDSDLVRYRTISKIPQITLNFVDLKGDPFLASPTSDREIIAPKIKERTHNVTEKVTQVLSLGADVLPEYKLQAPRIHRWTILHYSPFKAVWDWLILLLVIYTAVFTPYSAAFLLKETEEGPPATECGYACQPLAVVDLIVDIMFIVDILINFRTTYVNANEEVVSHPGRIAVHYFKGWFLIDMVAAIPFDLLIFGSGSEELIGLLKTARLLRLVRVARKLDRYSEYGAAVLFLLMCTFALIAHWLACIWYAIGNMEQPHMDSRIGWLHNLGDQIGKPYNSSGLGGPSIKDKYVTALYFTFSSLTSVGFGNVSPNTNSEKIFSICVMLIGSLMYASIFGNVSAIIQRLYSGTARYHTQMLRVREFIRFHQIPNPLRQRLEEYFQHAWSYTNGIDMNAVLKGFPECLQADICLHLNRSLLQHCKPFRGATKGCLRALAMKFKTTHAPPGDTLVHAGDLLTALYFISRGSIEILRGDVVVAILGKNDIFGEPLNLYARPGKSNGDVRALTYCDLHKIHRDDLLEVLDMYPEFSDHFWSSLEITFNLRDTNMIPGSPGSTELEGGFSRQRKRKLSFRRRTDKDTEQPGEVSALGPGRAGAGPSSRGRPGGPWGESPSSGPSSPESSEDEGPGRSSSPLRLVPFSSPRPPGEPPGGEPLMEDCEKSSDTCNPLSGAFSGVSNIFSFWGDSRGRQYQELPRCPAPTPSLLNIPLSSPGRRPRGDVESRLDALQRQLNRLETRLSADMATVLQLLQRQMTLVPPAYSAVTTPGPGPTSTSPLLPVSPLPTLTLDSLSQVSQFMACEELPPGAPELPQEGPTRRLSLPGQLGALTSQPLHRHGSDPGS

[7] = Cytotoxicity against human HepG2 cells assessed as reduction in nuclear size at 100 uM after 72 hrs by fluorescent image analysis relative to untreated control; assay type: cell-based; settings: read-out: INH; method in brief: as §2
[8] = target: CYP3A4 (Homo sapiens, UniProt P08684); test: Inhibition of human recombinant CYP3A4 using BFC as substrate at 10 uM incubated for 30 mins by fluorimetry relative to control; assay type: ADME; settings: recombinant CYP3A4, probe BFC; method in brief: as §1
Sequence of CYP3A4 (P08684 whole entry): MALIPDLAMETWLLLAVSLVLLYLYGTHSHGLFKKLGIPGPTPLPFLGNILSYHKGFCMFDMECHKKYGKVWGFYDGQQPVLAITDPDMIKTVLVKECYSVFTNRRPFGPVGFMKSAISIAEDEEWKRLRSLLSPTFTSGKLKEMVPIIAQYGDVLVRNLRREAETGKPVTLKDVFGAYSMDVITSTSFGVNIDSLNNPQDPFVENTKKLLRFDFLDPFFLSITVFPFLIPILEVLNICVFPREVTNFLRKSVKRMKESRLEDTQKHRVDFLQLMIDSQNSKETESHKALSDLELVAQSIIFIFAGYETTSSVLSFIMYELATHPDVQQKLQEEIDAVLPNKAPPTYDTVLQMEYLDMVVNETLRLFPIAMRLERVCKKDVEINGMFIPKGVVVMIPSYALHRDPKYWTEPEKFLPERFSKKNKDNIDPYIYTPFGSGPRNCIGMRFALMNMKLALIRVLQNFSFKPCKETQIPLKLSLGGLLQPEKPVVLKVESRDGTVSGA

[9] = target: T2, hERG (KCNH2); test: in vitro; settings: CHO-K1 cells expressing human ERG; remark: listed apart in the source
[10] = Cytotoxicity against human HepG2 cells assessed as reduction in mitochondrial membrane potential at 30 uM after 72 hrs by fluorescent image analysis relative to untreated control; assay type: cell-based; settings: read-out: INH; method in brief: as §2
[11] = system: MDCK-II; test: Inhibition of human P-gp expressed in MDCK2-MDR1 cells assessed as reduction in calcien-AM efflux at 1 uM incubated for 20 mins by fluorimetry relative to control; assay type: cell-based
Method in brief: (§3)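 P-gp efflux inhibition in MDR1-MDCKII cells with calcein AM substrate, tested up to 100.0 µM. Read as percentage inhibition of control.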

[12] = system: MDCK-II; test: Inhibition of human P-gp expressed in MDCK2-MDR1 cells assessed as reduction in calcien-AM efflux at 30 uM incubated for 20 mins by fluorimetry relative to control; assay type: cell-based; method in brief: as §3
[13] = system: HepG2; test: Cytotoxicity against human HepG2 cells assessed as increase in intracellular free calcium level at 1 uM after 72 hrs by fluorescent image analysis relative to untreated control; assay type: cell-based; settings: hepg2, 72 h; method in brief: as §2
[14] = Cytotoxicity against human HepG2 cells assessed as reduction in mitochondrial membrane potential at 100 uM after 72 hrs by fluorescent image analysis relative to untreated control; assay type: cell-based; settings: read-out: INH; method in brief: as §2
[15] = system: Human immunodeficiency virus 1; test: Selectivity ratio of EC50 for raltegravir resistant HIV1 harboring integrase G140S/Q148H double mutant infected in human MT4 cells to EC50 for wild type HIV1 infected in human MT4 cells; assay type: functional
Method in brief: (§4)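 MT-4 cells were infected with 100–300 CCID₅₀ of virus stock (titrated in MT-4 cells) in the presence of 5-fold serial drug dilutions. EC₅₀ is the concentration giving 50% protection against virus-induced cytopathic effect, read by MTT reduction (MT-4/MTT assay). The value is the fold-change in EC₅₀ for each mutant strain relative to the wild-type HIV-1 strain.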

[16] = Cytotoxicity against human HepG2 cells assessed as reduction in cell number at 1 uM after 72 hrs by fluorescent image analysis relative to untreated control; assay type: cell-based; settings: read-out: INH; method in brief: as §2
[17] = system: MDCK-II; test: Inhibition of human P-gp expressed in MDCK2-MDR1 cells assessed as reduction in calcien-AM efflux at 100 uM incubated for 20 mins by fluorimetry relative to control; assay type: cell-based; method in brief: as §3
[18] = target: CYP2C9 (Homo sapiens, UniProt P11712); test: Inhibition of human recombinant CYP2C9 using MFC as substrate at 10 uM incubated for 40 mins by fluorimetry relative to control; assay type: ADME; settings: recombinant CYP2C9, probe MFC; method in brief: as §1
Sequence of CYP2C9 (P11712 whole entry): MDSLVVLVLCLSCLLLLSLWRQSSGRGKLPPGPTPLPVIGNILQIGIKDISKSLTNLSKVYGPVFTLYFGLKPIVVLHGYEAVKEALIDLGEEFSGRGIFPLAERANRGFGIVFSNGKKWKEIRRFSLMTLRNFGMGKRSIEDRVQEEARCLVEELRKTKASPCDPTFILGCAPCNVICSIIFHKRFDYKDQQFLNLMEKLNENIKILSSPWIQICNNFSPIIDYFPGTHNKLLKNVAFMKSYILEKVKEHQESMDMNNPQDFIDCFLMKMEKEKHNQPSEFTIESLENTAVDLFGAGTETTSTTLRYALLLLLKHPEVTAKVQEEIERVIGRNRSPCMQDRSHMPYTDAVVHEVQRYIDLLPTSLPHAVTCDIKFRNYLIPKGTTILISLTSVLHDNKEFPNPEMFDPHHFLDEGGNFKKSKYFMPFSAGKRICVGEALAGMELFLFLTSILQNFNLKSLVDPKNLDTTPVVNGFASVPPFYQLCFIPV

[19] = system: Human immunodeficiency virus 1; test: Selectivity ratio of EC50 for raltegravir resistant HIV1 harboring integrase Q148H mutant infected in human MT4 cells to EC50 for wild type HIV1 infected in human MT4 cells; assay type: functional; method in brief: as §4
[20] = system: HepG2; test: Cytotoxicity against human HepG2 cells assessed as increase in membrane permeability at 100 uM after 72 hrs by fluorescent image analysis relative to untreated control; assay type: cell-based; settings: hepg2, 72 h
[21] = system: Human immunodeficiency virus 1; test: Antiviral activity against HIV1 3B infected in human MT4 cells at 50 to 100 times antiviral EC50 added 1 to 25 hrs post infection assessed as time required for loss of inhibition of viral replication measured at 30 hrs post infection by p24 ELISA method; assay type: functional
[22] = system: Human immunodeficiency virus 1; test: Selectivity ratio of EC50 for raltegravir resistant HIV1 harboring integrase N155H mutant infected in human MT4 cells to EC50 for wild type HIV1 infected in human MT4 cells; assay type: functional; method in brief: as §4
[23] = Cytotoxicity against human HepG2 cells assessed as reduction in cell number at 100 uM after 72 hrs by fluorescent image analysis relative to untreated control; assay type: cell-based; settings: read-out: INH; method in brief: as §2
[24] = system: HepG2; test: Cytotoxicity against human HepG2 cells assessed as increase in intracellular free calcium level at 30 uM after 72 hrs by fluorescent image analysis relative to untreated control; assay type: cell-based; settings: hepg2, 72 h; method in brief: as §2
[25] = Cytotoxicity against human HepG2 cells assessed as reduction in mitochondrial membrane potential at 1 uM after 72 hrs by fluorescent image analysis relative to untreated control; assay type: cell-based; settings: read-out: INH; method in brief: as §2
[26] = system: HepG2; test: Cytotoxicity against human HepG2 cells assessed as increase in membrane permeability at 30 uM after 72 hrs by fluorescent image analysis relative to untreated control; assay type: cell-based; settings: hepg2, 72 h
[27] = system: HepG2; test: Cytotoxicity against human HepG2 cells assessed as increase in membrane permeability at 1 uM after 72 hrs by fluorescent image analysis relative to untreated control; assay type: cell-based; settings: hepg2, 72 h
[28] = target: T2, hERG (KCNH2); test: in vitro; settings: CHO-K1 cells expressing human ERG; remark: listed apart in the source
[29] = target: CYP2C19 (Homo sapiens, UniProt P33261); test: Inhibition of human recombinant CYP2C19 using CEC as substrate at 10 uM incubated for 50 mins by fluorimetry relative to control; assay type: ADME; settings: recombinant CYP2C19, probe CEC; method in brief: as §1
Sequence of CYP2C19 (P33261 whole entry): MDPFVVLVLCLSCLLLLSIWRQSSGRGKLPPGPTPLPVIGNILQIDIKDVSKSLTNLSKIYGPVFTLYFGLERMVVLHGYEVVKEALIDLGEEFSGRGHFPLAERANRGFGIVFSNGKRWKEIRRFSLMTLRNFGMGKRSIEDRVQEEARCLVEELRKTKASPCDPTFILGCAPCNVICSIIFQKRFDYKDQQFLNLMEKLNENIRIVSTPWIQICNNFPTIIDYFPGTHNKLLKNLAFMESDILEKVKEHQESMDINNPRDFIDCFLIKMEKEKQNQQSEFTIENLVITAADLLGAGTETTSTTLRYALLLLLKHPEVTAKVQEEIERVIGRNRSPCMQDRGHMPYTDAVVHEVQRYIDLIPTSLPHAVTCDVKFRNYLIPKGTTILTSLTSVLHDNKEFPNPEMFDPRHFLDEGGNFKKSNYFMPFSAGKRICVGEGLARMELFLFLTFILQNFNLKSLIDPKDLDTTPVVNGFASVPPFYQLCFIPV

[30] = Cytotoxicity against human HepG2 cells assessed as reduction in cell number at 30 uM after 72 hrs by fluorescent image analysis relative to untreated control; assay type: cell-based; settings: read-out: INH; method in brief: as §2

Sequence of CYP2D6 (P10635 whole entry, canonical isoform): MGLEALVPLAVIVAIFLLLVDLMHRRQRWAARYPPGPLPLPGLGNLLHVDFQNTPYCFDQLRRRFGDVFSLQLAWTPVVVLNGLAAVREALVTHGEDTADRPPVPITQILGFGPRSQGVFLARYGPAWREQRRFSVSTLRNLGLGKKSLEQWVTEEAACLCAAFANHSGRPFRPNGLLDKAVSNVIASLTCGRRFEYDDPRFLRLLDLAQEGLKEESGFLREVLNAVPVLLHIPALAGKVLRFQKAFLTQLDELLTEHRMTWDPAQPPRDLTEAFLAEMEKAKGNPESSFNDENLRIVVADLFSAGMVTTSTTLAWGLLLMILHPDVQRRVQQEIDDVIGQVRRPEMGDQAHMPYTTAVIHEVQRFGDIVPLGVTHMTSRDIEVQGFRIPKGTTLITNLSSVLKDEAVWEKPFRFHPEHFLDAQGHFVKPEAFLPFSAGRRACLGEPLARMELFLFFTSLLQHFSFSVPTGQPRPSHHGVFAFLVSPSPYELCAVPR

SMILES: O=C(NCc1ccc(F)cc1)C1C(=O)N(O)C(=O)c2ccccc21 (stereo not given)
- inhibition at 40 min, 10 µM [1]: 6.6%
- cytotoxicity at 72 h, 1 µM [2]: -1%
- cytotoxicity at 72 h, 30 µM [3]: 13.1%
- Activity [4]: 29.9%
- inhibition at 0.5 h, 10 µM [5]: 5.2%
- inhibition at 5 min, 1 µM [6]: 10.6%
- cytotoxicity at 72 h, 100 µM [7]: 18.7%
- inhibition at 0.5 h, 10 µM [8]: 35.9%
- inhibition at 5 min, 0.1 µM [9]: 3.4%
- cytotoxicity at 72 h, 30 µM [10]: -21.2%
- inhibition [11]: -5.4%
- inhibition [12]: -4%
- Activity [13]: -1.7%
- cytotoxicity at 72 h, 100 µM [14]: 6.3%
- Ratio EC50 [15]: 1
- cytotoxicity at 72 h, 1 µM [16]: -22.8%
- inhibition [17]: -3.7%
- inhibition at 40 min, 10 µM [18]: 6.4%
- Ratio EC50 [19]: 1
- Activity [20]: 41.2%
- Activity [21]: Active
- Ratio EC50 [22]: 1
- cytotoxicity at 72 h, 100 µM [23]: 16%
- Activity [24]: 9.6%
- cytotoxicity at 72 h, 1 µM [25]: 11.8%
- Activity [26]: 20.3%
- Activity [27]: -0.5%
- inhibition at 5 min, 10 µM [28]: 13.3%
- inhibition at 50 min, 10 µM [29]: 18%
- cytotoxicity at 72 h, 30 µM [30]: 25.7%
